Source: ChEMBL document CHEMBL1152808, “Novel adenosine-derived inhibitors of 70 kDa heat shock protein, discovered through structure-based design” (J Med Chem, 2009)
Activity calls are given as the source filed them. The calls are words filed in the database; no cut-off is given here.

Tests used:
[1] = Displacement of fluorescein labeled N6-(6-amino)hexyl-ATP-5-FAM from HSP70 by fluorescence polarization assay
Procedure, shortened: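 Competitive FP binding: displacement of fluorescein-labelled ATP-based probe N6-(6-amino)hexyl-ATP-5-FAM (probe KD 0.4 µM) from HSP70 at 0.4 µM protein; IC50 from binding competition.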

[2] = Binding affinity to HSP90 by fluorescence polarization assay
HCT-116 [3] = test: Cytotoxicity against human HCT116 cells by SRB assay; format: functional
Procedure, shortened: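 HCT116 human colon tumour cells; growth inhibition measured by sulforhodamine B (SRB) staining; GI50 reported.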

[4] = Binding affinity to HSP70 by Biocore direct binding assay
Procedure, shortened: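 SPR direct binding: double His-tagged HSP70 construct immobilized on a Biacore sensor chip; KD determined from direct ligand binding.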

HCT-116 [5] = test: Inhibition of HSP70 in human HCT116 cells assessed as reduction of […] protein levels after 24 hrs by Western blot; format: cell-based
Procedure, shortened: (§1)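 HCT116 cells exposed to compound for 24 h at 0.05 or 0.1 µM or 2.5-40 µM. Raf-1, Her2 and HSP70 expression detected by Western blot. GAPDH served as loading control.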

HCT-116 [6] = test: Inhibition of HSP70 in human HCT116 cells assessed as reduction of Raf1 protein levels after 24 hrs by Western blot; format: cell-based; procedure, shortened: as §1

| Compound | IC50 [1] | IC50 [2] | GI50 (HCT-116 [3]) | Kd [4] | Activity (HCT-116 [5]) | Activity (HCT-116 [6]) |
| --- | --- | --- | --- | --- | --- | --- |
| Nc1ncnc2c1nc(NCc1ccc3ncccc3c1)n2[C@@H]1O[C@H](CO)[C@@H](O)[C@H]1O | 2900 nM | > 400 µM | > 80 µM | – | – | – |
| Nc1ncnc2c1ncn2[C@@H]1O[C@H](COP(=O)(O)OP(=O)(O)OP(=O)(O)O)[C@@H](O)[C@H]1O [ADENOSINE TRIPHOSPHATE] | 500 nM | > 400 µM | – | – | – | – |
| N#Cc1ccc(COC[C@H]2O[C@@H](n3c(NCc4ccccc4)nc4c(N)ncnc43)[C@H](O)[C@@H]2O)cc1 | 1300 nM | > 400 µM | > 80 µM | 200 nM | – | – |
| Nc1ncnc2c1nc(NCc1ccc(Cl)c(Cl)c1)n2[C@@H]1O[C@H](CO)[C@@H](O)[C@H]1O | 9100 nM | > 400 µM | 26 µM | – | – | – |
| N#Cc1ccc(COC[C@H]2O[C@@H](n3c(NCc4ccc(Cl)c(Cl)c4)nc4c(N)ncnc43)[C@H](O)[C@@H]2O)cc1 | 500 nM | > 400 µM | 5 µM | 300 nM | Active | Active |
| Nc1ncnc2c1nc(NCc1ccc(Cl)c(Cl)c1)n2[C@@H]1O[C@H](COCc2cc(F)c(F)c(F)c2)[C@@H](O)[C@H]1O | 1700 nM | > 400 µM | 13 µM | 4200 nM | – | – |
| Nc1ncnc2c1nc(NCc1ccccc1)n2[C@@H]1O[C@H](CO)[C@@H](O)[C@H]1O | 10000 nM | > 400 µM | > 80 µM | – | – | – |
| CNc1nc2c(N)ncnc2n1[C@@H]1O[C@H](CO)[C@@H](O)[C@H]1O | 17000 nM | > 400 µM | 13 µM | – | – | – |
| N#Cc1ccc(COC[C@H]2O[C@@H](n3c(NCc4ccc5ncccc5c4)nc4c(N)ncnc43)[C@H](O)[C@@H]2O)cc1 | 900 nM | > 400 µM | > 80 µM | 50 nM | – | – |
| Nc1ncnc2c1nc(NCc1ccc3ncccc3c1)n2[C@@H]1O[C@H](COCc2cc(F)c(F)c(F)c2)[C@@H](O)[C@H]1O | < 400 nM | > 400 µM | 18 µM | 120 nM | – | – |
| COC[C@H]1O[C@@H](n2c(NCc3ccc(Cl)c(Cl)c3)nc3c(N)ncnc32)[C@H](O)[C@@H]1O | 3200 nM | > 400 µM | > 80 µM | – | – | – |
| Nc1ncnc2c1nc(NCc1ccc3ncccc3c1)n2[C@@H]1O[C@H](COCc2ccc(C(F)(F)F)cc2)[C@@H](O)[C@H]1O | 600 nM | > 400 µM | 27 µM | 60 nM | – | – |
| Nc1ncnc2c1ncn2[C@@H]1O[C@H](COP(=O)(O)OP(=O)(O)O)[C@@H](O)[C@H]1O [ADENOSINE DIPHOSPHATE] | 500 nM | > 400 µM | – | 500 nM | – | – |
| Nc1ncnc2c1nc(NCc1ccc3c(c1)OCO3)n2[C@@H]1O[C@H](CO)[C@@H](O)[C@H]1O | 4900 nM | > 400 µM | > 80 µM | – | – | – |
| Nc1ncnc2c1nc(NCc1ccc(Cl)c(Cl)c1)n2[C@@H]1O[C@H](COCc2ccccc2)[C@@H](O)[C@H]1O | 2400 nM | > 400 µM | > 80 µM | – | – | – |
| Nc1ncnc2c1nc(N)n2[C@@H]1O[C@H](CO)[C@@H](O)[C@H]1O | 9400 nM | > 400 µM | 0.05 µM | 11000 nM | inactive | inactive |
| Nc1ncnc2c1ncn2[C@@H]1O[C@H](CO)[C@@H](O)[C@H]1O [ADENOSINE] | 560000 nM | > 400 µM | – | – | – | – |
